Results reported in PMC5217871 (Journal of Diabetes Investigation, 2016).
Entries after “also recorded” stand apart in the source; their conditions may differ. Where two headings read alike, the source gives them in different places.

Legend:
[1] = cited from earlier work
[2] = Safety and tolerability assessments; assay type: in vivo, healthy Japanese men
Summary of the method: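 Part 1 used single doses of 5–100 mg and part 2 used 1–50 mg once weekly for 3 weeks, each with placebo. Adverse events were recorded throughout and rated for intensity, duration, severity, outcome and drug relationship. Vital signs, physical and neurological exams, 12-lead ECGs, laboratory tests and glucometer readings were taken predose, post-dose and post-study. Events were tabulated by dose, with change-from-baseline summaries.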

plasma DPP‐4 activity [3] = molecular target: T1, plasma DPP‐4 activity (Homo sapiens, UniProt P27487); assay type: in vivo, healthy Japanese men; settings: pharmacokinetic/pharmacodynamic Emax model
Summary of the method: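 For each participant, percent inhibition of plasma DPP-4 activity (chromogenic glycyl-prolyl-paranitroanilide substrate, 390 nm) was paired with plasma drug concentration after single oral doses. A population three-parameter Emax model (Emax, EC50, Hill slope) was fitted, and the 80% effective concentration was derived from it.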

OCT2 = settings: no reference given; cited from earlier work
Urine pharmacokinetics = assay type: in vivo, healthy Japanese men; settings: male, human, 50 mg
Summary of the method: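 After the 50 mg once-weekly dose on day 15, urine was collected predose (day 1) and at intervals up to 168 h. Tween 20 was added to 0.2% final and samples were stored at −20°C. The assay was LC online extraction, LLOQ 40 ng/mL. Amount excreted was the sum of concentration × volume per interval, fraction excreted was amount/dose, and renal clearance was amount/AUC0–168h.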

OAT1 = settings: no reference given; cited from earlier work
[4] = no reference given; cited from earlier work
plasma DPP‐4 activity [5] = molecular target: T1, plasma DPP‐4 activity; experiment: Percent inhibition of plasma DPP-4 activity from baseline; assay type: in vivo, healthy Japanese men; settings: for DPP-4 percent inhibition from baseline, LS mean (95% CI) / DPP-4 percent inhibition, difference from placebo, difference in LS means (90% CI): 168 h post-dose
Summary of the method: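 Healthy men received 1–50 mg orally once weekly for 3 weeks. Blood was drawn predose and at set times on days 1 and 15; 4-h and 24-h samples preceded meals. EDTA plasma was incubated with glycyl-prolyl-paranitroanilide, and the absorbance rise at 390 nm was read from 4 to 14 min (LOQ 0.6 mOD/min). Inhibition was taken versus pretreatment and analysed by a log-scale mixed model (treatment, day, interaction; participant random).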

OAT3 = settings: no reference given; cited from earlier work
[6] = assay type: in vivo, healthy Japanese men; settings: for Accumulation ratio (day 15/day 1) AUC0–168h / Accumulation ratio (day 15/day 1) Cmax / Accumulation ratio (day 15/day 1) Ctrough: geometric mean ratio (90% CI)
Summary of the method: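 Blood went into dipotassium-EDTA tubes, was spun 10 min at 1000–1300 g, and plasma was frozen at −20°C. Assay was online-extraction turbulent-flow LC, LLOQ 1.0 ng/mL. Accumulation was the day 15/day 1 geometric mean ratio, computed on the log scale with CIs. For the food comparison, 10 mg single doses were given after a ≥10-h fast or after a 411-kcal Japanese breakfast finished 10 min predose.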

[7] = concentration range for 50 mg q.w. dosing; ref unpubl. data; cited from earlier work
[8] = test system: active glucagon‐like peptide‐1; settings: healthy males; earlier study; cited from earlier work
[9] = single 5–100 mg and multiple 1–50 mg q.w. doses
[10] = single 5–100 mg and multiple 1–50 mg q.w. doses, listed as Omarigliptin
[11] = multiple dose 1 mg q.w., day 15
[12] = multiple dose 10 mg q.w., day 15
[13] = multiple dose 25 mg q.w., day 15
[14] = multiple dose 50 mg q.w., day 15

T1 sequence (P27487 39-766): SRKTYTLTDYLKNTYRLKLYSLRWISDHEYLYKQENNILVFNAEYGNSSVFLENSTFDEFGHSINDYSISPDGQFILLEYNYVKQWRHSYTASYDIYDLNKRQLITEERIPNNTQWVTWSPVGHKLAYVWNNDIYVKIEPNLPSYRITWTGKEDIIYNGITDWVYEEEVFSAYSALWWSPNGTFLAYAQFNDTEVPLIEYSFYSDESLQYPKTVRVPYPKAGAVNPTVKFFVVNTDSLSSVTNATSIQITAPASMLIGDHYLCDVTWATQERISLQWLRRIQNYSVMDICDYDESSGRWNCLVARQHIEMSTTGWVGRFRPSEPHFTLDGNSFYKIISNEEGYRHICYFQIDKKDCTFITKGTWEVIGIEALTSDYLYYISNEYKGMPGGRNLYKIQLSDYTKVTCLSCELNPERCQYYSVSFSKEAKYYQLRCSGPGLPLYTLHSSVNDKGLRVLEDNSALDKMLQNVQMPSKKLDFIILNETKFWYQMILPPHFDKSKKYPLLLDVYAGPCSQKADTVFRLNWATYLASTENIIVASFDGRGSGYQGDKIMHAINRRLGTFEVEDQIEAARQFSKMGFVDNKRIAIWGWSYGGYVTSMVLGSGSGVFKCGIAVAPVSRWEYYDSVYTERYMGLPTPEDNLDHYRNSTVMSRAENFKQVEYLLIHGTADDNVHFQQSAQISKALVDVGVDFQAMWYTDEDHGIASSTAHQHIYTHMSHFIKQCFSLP

For `Cn1c(=O)cc(N2CCC[C@@H](N)C2)n(Cc2cc(F)ccc2C#N)c1=O` [trelagliptin], the “renal clearance compared with typical glomerular filtration rates” value [1] is listed as “higher renal clearance than typical glomerular filtration rates”.
In the case of `N[C@@H](CC(=O)N1CCn2c(nnc2C(F)(F)F)C1)Cc1cc(F)c(F)cc1F` [sitagliptin], the “renal clearance compared with typical glomerular filtration rates” value [1] is given as “higher renal clearance than typical glomerular filtration rates”.
For `Cn1c(=O)cc(N2CCC[C@@H](N)C2)n(Cc2ccccc2C#N)c1=O` [alogliptin], the “renal clearance compared with typical glomerular filtration rates” value [1] is listed as “higher renal clearance than typical glomerular filtration rates”.
With `CS(=O)(=O)n1cc2c(n1)CN([C@H]1CO[C@H](c3cc(F)ccc3F)[C@@H](N)C1)C2` [omarigliptin] the “drug‐related clinical adverse events after omarigliptin” value ([2]; part 1, single dosing) was “five”, the “drug‐related adverse events” value ([2]; part 2, multiple dosing) was “Eight” and the “total clinical adverse events” value ([2]; part 2, multiple dosing, nine participants) was 13. For the same molecule, the “adverse events of hypoglycemia” value [2, 9] was “no adverse events of hypoglycemia”, the “serious clinical or laboratory adverse events” value [2, 9] was “no serious clinical or laboratory adverse events; also recorded: No deaths, serious adverse events or laboratory adverse events were reported” and the tolerability [2, 9] was “well tolerated”. The “adverse events of hypoglycemia” value [2, 10] was “no hypoglycemia being reported”, the tolerability [2, 10] was “generally well tolerated” and the “changes from baseline in laboratory, vital signs, glucose monitoring or ECG parameters” value ([2]; whole study) was “no clinically significant, consistent treatment‐related or dose‐related changes from baseline”. The “discontinuation because of an adverse event” value ([2]; whole study) was “no participants were discontinued”, the “intensity of adverse events” value ([2]; whole study, all resolved by the end of the study) was “mild or moderate intensity” and the Emax value (plasma DPP‐4 activity [3]) was 96.5 % inhibition. For the same molecule, the “estimated 80% effective concentration” value (plasma DPP‐4 activity [3]) was 11.4 nmol, the “substrate of drug transporter OCT2” value (OCT2) was “not a substrate” and the CL renal (Urine pharmacokinetics; urine and plasma, oral) was 50 to 68 mL/min. For the same molecule, the CL renal (Urine pharmacokinetics; urine, po) was 38.3 mL/min, the “substrate of drug transporter OAT1” value (OAT1) was “not a substrate” and the permeability [4] was “high permeability”. For the same molecule, the “percent inhibition of DPP‐4 activity from baseline at 168 h, range” value (plasma DPP‐4 activity [5]; 1–50 mg q.w., after 3 weeks dosing) was 51.3–90.2%, the “DPP-4 percent inhibition from baseline, LS mean (95% CI)” value (“DPP-4 percent inhibition … (95% CI)” below) (plasma DPP‐4 activity [5]; [11]) was 51.33 (29.67–66.32) % and the “DPP-4 percent inhibition, difference from placebo, difference in LS means (90% CI)” value (shortened to “DPP-4 percent inhibition, difference … (90% CI)”) (plasma DPP‐4 activity [5]; [11]) was 42.48 (31.06–54.19) %. For the same molecule, the “DPP-4 percent inhibition … (95% CI)” value (plasma DPP‐4 activity [5]; [12]) was 83.26 (77.03–87.80) %, the “DPP-4 percent inhibition, difference … (90% CI)” value (plasma DPP‐4 activity [5]; [12]) was 74.41 (65.73–83.59) % and the “DPP-4 percent inhibition … (95% CI)” value (plasma DPP‐4 activity [5]; [13]) was 87.52 (83.55–90.53) %. The “DPP-4 percent inhibition, difference … (90% CI)” value (plasma DPP‐4 activity [5]; [13]) was 78.67 (70.36–87.51) %, the “DPP-4 percent inhibition … (95% CI)” value (plasma DPP‐4 activity [5]; [14]) was 90.23 (86.59–92.88) % and the “DPP-4 percent inhibition, difference … (90% CI)” value (plasma DPP‐4 activity [5]; [14]) was 81.37 (73.30–90.00) %. For the same molecule, the “DPP-4 percent inhibition … (95% CI)” value (plasma DPP‐4 activity [5]; single dose 5 mg) was 79.20 (76.17–81.85) %, the “DPP-4 percent inhibition, difference … (90% CI)” value (plasma DPP‐4 activity [5]; single dose 5 mg) was 87.89 (80.96–95.09) % and the “DPP-4 percent inhibition … (95% CI)” value (plasma DPP‐4 activity [5]; single dose 10 mg (fasted)) was 77.39 (74.14–80.24) %. The “DPP-4 percent inhibition, difference … (90% CI)” value (plasma DPP‐4 activity [5]; single dose 10 mg (fasted)) was 86.09 (79.05–93.38) %, the “DPP-4 percent inhibition … (95% CI)” value (plasma DPP‐4 activity [5]; single dose 10 mg (fed)) was 73.90 (70.14–77.18) % and the “DPP-4 percent inhibition, difference … (90% CI)” value (plasma DPP‐4 activity [5]; single dose 10 mg (fed)) was 82.59 (75.36–90.06) %. For the same molecule, the “DPP-4 percent inhibition … (95% CI)” value (plasma DPP‐4 activity [5]; single dose 25 mg) was 85.97 (83.66–87.95) %, the “DPP-4 percent inhibition, difference … (90% CI)” value (plasma DPP‐4 activity [5]; single dose 25 mg) was 94.66 (88.11–101.49) % and the “DPP-4 percent inhibition … (95% CI)” value (plasma DPP‐4 activity [5]; single dose 50 mg) was 86.76 (84.59–88.63) %. The “DPP-4 percent inhibition, difference … (90% CI)” value (plasma DPP‐4 activity [5]; single dose 50 mg) was 95.45 (88.95–102.25) %, the “DPP-4 percent inhibition … (95% CI)” value (plasma DPP‐4 activity [5]; single dose 100 mg) was 94.01 (93.03–94.85) % and the “DPP-4 percent inhibition, difference … (90% CI)” value (plasma DPP‐4 activity [5]; single dose 100 mg) was 102.70 (96.60–109.11) %. The “inhibition from baseline of DPP‐4 activity maintained for 168 h” value (plasma DPP‐4 activity [5]; single and multiple q.w. administration at a dose of 25 mg or higher) was “Greater than 80%”, the “substrate of drug transporter OAT3” value (OAT3) was “not a substrate” and the “Accumulation ratio (day 15/day 1) AUC0–168h” value ([6]; 1 mg q.w. for 3 weeks) was 1.35 (1.27–1.44). The “Accumulation ratio (day 15/day 1) Cmax” value ([6]; 1 mg q.w. for 3 weeks) was 1.36 (1.13–1.63), the “Accumulation ratio (day 15/day 1) Ctrough” value ([6]; 1 mg q.w. for 3 weeks) was 1.24 (1.06–1.44) and the “Accumulation ratio (day 15/day 1) AUC0–168h” value ([6]; 10 mg q.w. for 3 weeks) was 1.09 (1.04–1.15). For the same molecule, the “Accumulation ratio (day 15/day 1) Cmax” value ([6]; 10 mg q.w. for 3 weeks) was 1.18 (1.00–1.38), the “Accumulation ratio (day 15/day 1) Ctrough” value ([6]; 10 mg q.w. for 3 weeks) was 0.97 (0.86–1.10) and the “effect of food on pharmacokinetics” value ([6]; 10 mg single dose with Japanese standard breakfast) was “did not meaningfully alter the pharmacokinetics”. The “Accumulation ratio (day 15/day 1) AUC0–168h” value ([6]; 25 mg q.w. for 3 weeks) was 1.05 (1.00–1.11), the “Accumulation ratio (day 15/day 1) Cmax” value ([6]; 25 mg q.w. for 3 weeks) was 0.87 (0.75–1.02) and the “Accumulation ratio (day 15/day 1) Ctrough” value ([6]; 25 mg q.w. for 3 weeks) was 1.11 (0.98–1.26). The “Accumulation ratio (day 15/day 1) AUC0–168h” value ([6]; 50 mg q.w. for 3 weeks) was 1.03 (0.97–1.09), the “Accumulation ratio (day 15/day 1) Cmax” value ([6]; 50 mg q.w. for 3 weeks) was 1.21 (1.02–1.43) and the “Accumulation ratio (day 15/day 1) Ctrough” value ([6]; 50 mg q.w. for 3 weeks) was 1.03 (0.90–1.18). For the same molecule, the “accumulation ratio (day 15/day 1) AUC0–168h, range” value ([6]; 1–50 mg q.w. for 3 weeks) was 1.03–1.35, the “accumulation ratio (day 15/day 1) Cmax, range” value ([6]; 1–50 mg q.w. for 3 weeks) was 0.87–1.36 and the “accumulation ratio (day 15/day 1) trough plasma concentration, range” value ([6]; 1–50 mg q.w. for 3 weeks) was 0.97–1.24. For the same molecule, the half-life ([6]; male, human, plasma, po, 10 mg, t½, single dose 10 mg, fed, geometric mean (%CV)) was 89.5 h, the “dose proportionality of AUC0–168h and trough plasma concentration” value ([6]; multiple dose 1–50 mg q.w.) was “less than dose‐proportional” and the “dose proportionality of Cmax” value ([6]; multiple dose 1–50 mg q.w.) was “dose‐proportional”. The “time at which steady state was reached” value ([6]; multiple q.w. dosing, all doses tested) was “after the first dose”, the “AUC0–168h geometric mean ratio (fed/fasted)” value ([6]; single dose 10 mg, GMR, 90% CI) was 0.97 (0.90–1.03) and the “AUC0–∞ geometric mean ratio (fed/fasted)” value ([6]; single dose 10 mg, GMR, 90% CI) was 1.03 (0.96–1.11). The “C168h geometric mean ratio (fed/fasted)” value ([6]; single dose 10 mg, GMR, 90% CI) was 1.13 (0.93–1.37), the “Cmax geometric mean ratio (fed/fasted)” value ([6]; single dose 10 mg, GMR, 90% CI) was 0.75 (0.65–0.86) and the “dose proportionality of AUC0–∞, AUC0–168h and Cmax” value ([6]; single dose 5–100 mg) was “approximately dose‐proportional”. For the same molecule, the “dose proportionality of C168h” value ([6]; single dose 5–100 mg) was “less than dose‐proportional”, the “free fraction of omarigliptin in humans” value [7] was 56–76% and the “enhancement of post‐meal active glucagon‐like peptide‐1” value [8] was “approximately twofold”.
